# High-throughput results deposited in PubChem BioAssay by The Scripps Research Institute Molecular Screening Center.
# zfTRPN1 agonist – zebrafish TRPN1 channel agonists, primary screen, cell-based, HEK293, calcium fluorescence; transient receptor potential cation channel N1 (TRPN1/NompC), Danio rerio; HEK293 zebrafish TRPN1-YFP, Fluo-8 calcium fluorescence; 100% = response to 87 µM carbachol; activation, % at 3 µM; 220,000 compounds, 0.18% hits;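 active = activation above its plate's cutoff, the mean activation of test wells on that plate plus 3 SD, cut at about 19% in these data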;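 note: 0% = DMSO alone and 100% = 87 µM carbachol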
#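 System: zebrafish TRPN1-YFP in HEK293 cells / Dosing: 3 µM single point / Timing: dye loading 1 h at 37 °C, then 30 min room temperature / Signal: Fluo-8 calcium fluorescence, excitation 470-495 nm, emission 515-575 nm / Read-out basis: percent activation from peak over basal fluorescence ratio, control-normalized / Control set: high carbachol 87 µM, low DMSO alone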
# TRPML3 ag – human TRPML3 channel agonists, primary screen, cell-based, HEK293 TRPML3-YFP, Fluo-8 calcium fluorescence, 3 µM | AID 1448, 2008 | 100% = the carbachol control signal | Mucolipin-3 (Homo sapiens), Q8TDD5 | 220,000 compounds, 0.29% hits | activation, % at 3 µM;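 active = activation above its plate's cutoff, the mean activation of the plate's test wells plus 3 SD, cut at about 12% in these data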;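 note: 0% = DMSO only wells and 100% = carbachol wells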
#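 system = HEK293 cells stably carrying human TRPML3-YFP | doses = one concentration, 3 µM nominal, 0.3% DMSO | timing = dye loading 1 h 37 °C then 30 min ambient, 125 s read | detection = Fluo-8 calcium dye fluorescence, ex 470-495, em 515-575 nm | benchmarks = high control carbachol 87 µM, low control DMSO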
# OXTR potentiator – human OXTR potentiators, primary screen, fluorescence, CHO-OTR cells, Fluo-8 calcium | Oxytocin receptor (Homo sapiens), P30559 | Fluo-8 calcium fluorescence, potentiator mode; 0% = oxytocin EC15, 100% = EC100 | activation, % at 3 µM | 320,000 compounds, 0.061% hits | AID 2445, 2010;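 active = activation above that plate's cutoff, the mean activation of tested compounds plus 3 SD, cut at about 6.6% in these data, passing the limit was not always enough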;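 note: 100% uses oxytocin at 75 nM as the full agonist control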
# Target sequence (P30559 whole entry, looked up): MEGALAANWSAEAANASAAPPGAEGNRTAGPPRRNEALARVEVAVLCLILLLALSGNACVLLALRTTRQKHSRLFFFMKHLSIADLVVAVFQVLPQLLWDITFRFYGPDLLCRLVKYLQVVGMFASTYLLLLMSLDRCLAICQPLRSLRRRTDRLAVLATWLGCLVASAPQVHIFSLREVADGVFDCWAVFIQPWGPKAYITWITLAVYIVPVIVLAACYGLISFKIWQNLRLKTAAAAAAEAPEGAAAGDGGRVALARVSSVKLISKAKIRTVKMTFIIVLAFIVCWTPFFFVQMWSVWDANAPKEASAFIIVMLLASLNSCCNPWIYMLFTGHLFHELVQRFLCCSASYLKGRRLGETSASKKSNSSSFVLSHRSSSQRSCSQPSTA
#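 Measured by – Fluo-8 calcium dye fluorescence · Test system – human OTR in CHO cells · Dosing – one concentration, 3.0 µM compound · Controls – EC15 oxytocin alone as 0%, 75 nM oxytocin as 100% · Evaluation – normalized max/min fluorescence ratio, % activation · Timing – 6 min pre-incubation, 100 s read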
# V1R ag counter – agonists of human V1a receptor, primary screen, counter-screen for OXTR agonist project, fluorescence, CHO-V1R cells; Fluo-8 calcium fluorescence, agonist mode; 0% DMSO, 100% 3 nM vasopressin; activation, % at 3 µM; 320,000 compounds, 0.25% hits; AID 2797, 2010;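 active = activation above the mean activation of all tested compounds plus 3 SD, per screening run, cut at about 20% in these data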;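 note: signal is peak over basal fluorescence ratio across a 100 second FLIPR read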
# OXTR agonist – human OXTR agonists, primary screen, fluorescence, CHO-OTR cells, Fluo-8 calcium. Oxytocin receptor (Homo sapiens), P30559. Fluo-8 calcium fluorescence; normalized: DMSO 0%, oxytocin 100%. activation, % at 3 µM. 320,000 compounds, 0.32% hits. AID 2435, 2010;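 active = activation above the mean of all tested compounds plus 3 SD, cutoff set per screening run, cut at about 20% in these data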;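 note: peak over basal fluorescence ratio from a 100 s FLIPR kinetic read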
# The depositor's hits bear a star; x = no result given. Only some compounds are listed: those with a hit (about 0.55% of all), similar ones and a draw of the others.
SMILES,zfTRPN1 agonist,TRPML3 ag,OXTR potentiator,V1R ag counter,OXTR agonist
CC(C)N(Cc1nccn1C)C(=O)CC1C(=O)NCCN1Cc1ccc(F)c(F)c1 (configuration not stated),x,x,1,1,1
Cc1ccc(N2C(=O)CS/C2=C(\C(Cl)=C(Cl)Cl)[N+](=O)[O-])cc1,1,2,-6,0,0
CC(=O)Nc1ccc(Sc2ncccc2C(=O)Nc2ccc(F)cc2)cn1,46*,35*,-14,70*,79*
CN(C)/C=N/NC(=O)c1ccccc1Cl,1,1,8,0,0
CCCN1CCC(NC(=O)Cc2cccc(C)c2)CC1,x,x,-2,1,1
COc1ccc([C@@H]2[C@@H]3C(=O)N(C(C)(C)C)C(=O)[C@@H]3[C@]3(C)C(=O)N(c4cccc(Br)c4)C(=O)N23)cc1,x,x,1,0,3
CCCCN1/C(=C/c2ccc3ccccc3[n+]2CC)Sc2ccccc21,52*,21*,x,x,x
O=C(CN1CCN(S(=O)(=O)c2ccccc2)CC1)Nc1ccnn1C1CCCC1,x,x,0,2,2
O=C(OCn1ncc(Cl)c(Cl)c1=O)c1ccccc1Cl,-1,0,17*,-2,-2
Cc1ccc(NS(=O)(=O)c2ccc(C(=O)N3CCCC(C(F)(F)F)C3)cc2)cc1 (configuration not stated),x,x,-26,49*,53*
CC(=O)N1CCc2cc(S(=O)(=O)Nc3cccc(C(F)(F)F)c3)ccc21,3,2,-19,9,13
CN1/C(=C/C=C(C#N)C#N)C(C)(C)c2ccccc21,1,1,-5,-1,-3
CN(C(=O)c1ccc(NC(=O)Cc2ccc([N+](=O)[O-])cc2)cc1)C1CC1,x,x,-9,30*,38*
Cc1nn(C(=O)c2nn(C)cc2[N+](=O)[O-])c(C)c1Cl,1,1,-5,1,0
Cc1ccc(C)c(C(=O)CCC(=O)NNC(=O)c2cccs2)c1,x,x,-3,0,2
CN1C(=O)c2cccc3c(N(C)C)ccc(c23)C1=O,x,x,-20,23*,23*
O=C(Nc1ncc(S(=O)(=O)c2ccc([N+](=O)[O-])cc2)s1)c1cccc2ccccc12,1,1,-20,27*,32*
Cc1ccc(OCCn2c(SCCO)nc3c(N)ncnc32)cc1,x,x,-2,2,1
O=C(Nc1ccccc1)c1ccccc1NS(=O)(=O)c1ccc(Cl)s1,29*,16*,-13,11,10
COC(=O)c1c(NC(=O)c2ccccc2OC)sc(C(=O)N2CCOCC2)c1C,x,x,6,1,-2
CCN1/C(=C/c2ccc3cc(C)ccc3[n+]2CC)Sc2cc(C)ccc21,33*,13*,x,x,x
COc1ccc(CCN2CCC(Nc3nc4ccccc4n3Cc3ccc(F)cc3)CC2)cc1,1,2,-11,37*,45*
Cc1cccc(Cn2c(NCCO)nc3c2c(=O)n(C)c(=O)n3C)c1,1,1,3,1,-1
CCN1C(=O)/C(=C/C=C2\N(CC)c3cc(S(=O)(=O)N(C)C)ccc3N2c2ccccc2)SC1=S,22*,6,-7,19,19
Cc1ccc(S(=O)(=O)N/N=C/c2ccc(OC3CSC3)cc2)cc1,20*,13*,-29,40*,24*
SMILES,zfTRPN1 agonist,TRPML3 ag,OXTR potentiator,V1R ag counter,OXTR agonist
CCOC(=O)c1cn(Cc2ccccc2)c(C(=O)OC(C)(C)C)c1O,x,x,-19,28*,52*
COc1ccc(C(C(=O)NC2CCCC2)N(CC2CCCO2)C(=O)Cc2cccs2)cc1OC (configuration not stated),-1,0,0,1,-1
CC(Oc1ccc(Cl)cc1)C(=O)Nc1ccc(S(=O)(=O)N2CCOCC2)cc1 (configuration not stated),x,x,-16,28*,30*
O=C(Nc1ccc(Cl)cc1)Nc1csc([N+](=O)[O-])c1,22*,15*,-16,4,8
Cc1ccc(C(=O)N2CCC(C(=O)Nc3cccc([N+](=O)[O-])c3)CC2)cc1,x,x,-3,2,-2
CN(C(=O)c1ccc(NC(=O)Cc2ccc([N+](=O)[O-])cc2)cc1)C1CCCC1,x,x,-12,21*,22*
COc1cccc(-c2ccc(NC(=O)C3CCCN(Cc4ccc(CO)o4)C3)cc2)c1 (configuration not stated),x,x,-6,17,3
CCOc1ccc2noc3c2c1C(=O)c1ccccc1-3,4,4,-14,75*,59*
Cc1ccc(/C(N)=N/OC(=O)CN(C)S(=O)(=O)c2ccc(C)cc2)cc1,x,x,-8,4,0
Oc1ccc(C[C@H]2CNCCN2CCC23CC4CC(CC(C4)C2)C3)cc1,x,x,-1,3,7
COc1cccc(/C=N\NC(=O)c2ccc(Cn3cc(Br)c([N+](=O)[O-])n3)o2)c1O,1,-1,-3,0,-1
C#CCOCCOCCOCCNc1nc(N2CCN(C(=O)CCCCCCCCCCNC(=O)[C@H]([C@@H](C)CC)n3cc(CCCCN=C(N)N)nn3)CC2)nc(N2CCN(C(=O)CCCCCCCCCCNC(=O)[C@H](CO)n3cc(CCCCCN)nn3)CC2)n1,x,x,-19,6,-1
COc1cc(CCC(=O)NNC(=O)c2ccc(Cl)cc2)cc(OC)c1OC,x,x,-3,2,0
CCOC(=O)CC1C(=O)NCCN1C(=O)c1cc2c(=O)n3cccc(C)c3nc2s1 (configuration not stated),1,0,-5,1,-1
CC(C)(C)OC(=O)C[C@H]1C/C=C\C[C@@H](CC(=O)N[C@@H](CO)Cc2ccccc2)C(=O)N2CCC[C@@H]2COC1=O,x,x,7,0,0
CC(C)c1ccc(N2C(=O)/C(=C/N(C)C)SC2=S)cc1,7,2,-19,25*,38*
O=C(NNC(=S)NC(=O)c1ccccc1Cl)c1cccc([N+](=O)[O-])c1,x,x,-11,23*,28*
COc1ccccc1NS(=O)(=O)c1cc(C(=O)NCc2ccncc2)ccc1C,x,x,-16,0,0
COc1cc(/C=C/C(O)=C/C(=O)/C=C/c2ccc(O)cc2)ccc1O,x,x,-11,21*,22*
CCOc1ccc(/C=C2/SC(=O)NC2=S)cc1,34*,14*,-6,5,4
